Measurements from ChEMBL document CHEMBL3860103, “Antibacterial and Antibiofilm Activity of Cationic Small Molecules with Spatial Positioning of Hydrophobicity: An in Vitro and in Vivo Evaluation” (J Med Chem, 2016).
Active and inactive are the calls of the source. No cut-off for these calls is given here.

Assays:
[1] = test system: Escherichia coli; experiment: Induction of biofilm disruption in Escherichia coli assessed as reduction in log bacterial burden at 32 ug/ml after 72 hrs by confocal laser-scanning microscopy; type: functional; conditions: in the assay text read “after 24 hrs” for “after 72 hrs”
Outline: (§1)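 Established coverslip biofilms (S. aureus 24 h in nutrient medium + 1% glucose + 1% NaCl; E. coli 72 h in M9 + 0.5% glycerol + 0.02% casamino acid; 37 °C) washed, then exposed to 32 µg/mL for 24 h at 37 °C. Matrix dissolved with trypsin-EDTA, serially diluted, plated on nutrient agar; viability as log10 CFU/mL versus media-only control.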

[2] = test system: Escherichia coli; experiment: Induction of membrane depolarization in Escherichia coli at 32 ug/ml after 0 to 20 mins by […] dye based assay; type: functional
Outline: (§2)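 Membrane-potential dye DiSC3(5) taken up by S. aureus or E. coli; depolarization followed as rise in dye fluorescence after adding compounds at 32 µg/mL.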

[3] = test system: Staphylococcus aureus; experiment: (§3) Antibacterial activity against Staphylococcus aureus infected in BALB/c mouse model of superficial skin infection and biofilm formation assessed as reduction in bacterial load in skin at 40 mg/kg applied topically once daily for 4 days and measured 18 hrs after last dose; type: functional
Outline: (§4)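 Female BALB/c mice (6–8 weeks, 18–22 g) made neutropenic with cyclophosphamide i.p. (150 mg/kg, then 100 mg/kg 3 days later), anesthetized, backs shaved, wounded and infected with MRSA ATCC 33591. After 24 h biofilm formation, 40 mg/kg applied topically to wound once daily for 4 days (n = 5/group; untreated control). Skin collected 18 h after last dose for CFU/g; portions formalin-fixed for SEM.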

[4] = Selectivity index, ratio of HC50 for induction of hemolysis in human RBC to MIC for Escherichia coli
[5] = test system: Staphylococcus aureus; experiment: Induction of biofilm disruption in Staphylococcus aureus after 24 hrs by confocal laser-scanning microscopy; type: functional
Outline: (§5)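 Biofilms grown on glass coverslips from ~10^5 CFU/mL: S. aureus in nutrient medium + 1% glucose + 1% NaCl, 24 h; E. coli in M9 + 0.5% glycerol + 0.02% casamino acid, 72 h; stationary, 37 °C. After PBS wash, treated 24 h at 37 °C with 32 µg/mL in the same medium; media-only control. Stained with SYTO 9 (5 µM), imaged by confocal microscopy.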

[6] = Selectivity index, ratio of HC50 for induction of hemolysis in human RBC to MIC for Staphylococcus aureus
[7] = test system: Escherichia coli; experiment: Antibacterial activity against Escherichia coli incubated for 24 hrs; type: functional
Outline: (§6)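 Broth microdilution: 6 h cultures diluted to ~10^5 CFU/mL in medium; compounds 2-fold serially diluted in water, mixed 1:3 with bacterial suspension. Incubated 24 h, 37 °C; OD600 read. MIC = concentration with OD similar to medium-only control. Triplicate wells, experiments repeated at least twice.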

[8] = test system: Mus musculus; experiment: Toxicity in topically dosed mouse assessed as induction of abnormal skin reaction at 200 mg/kg by OECD425 guidelines based method; type: organism-based; conditions: in vivo, topical_or_ocular
[9] = test system: Mus musculus; experiment: Toxicity in topically dosed mouse assessed as induction of inflammation at 200 mg/kg by OECD425 guidelines based method; type: organism-based; conditions: in vivo, topical_or_ocular
[10] = Toxicity in topically dosed mouse by OECD425 guidelines based method; type: organism-based; conditions: in vivo, topical or ocular
[11] = test system: Staphylococcus aureus; experiment: Induction of membrane depolarization in Staphylococcus aureus at 32 ug/ml after 0 to 20 mins by […] dye based assay; type: functional; outline: as §2
[12] = test system: Staphylococcus aureus; experiment: as §3, with “dose relative to un-treated control” for “dose”; type: functional; design: scale not given: the % may be the effect or the level left; outline: as §4
[13] = Toxicity in HEK293 cells assessed as induction of cell death at 64 ug/ml incubated for 24 hrs by calcein AM and propidium iodide dye based fluorescence microscopy; conditions: human, hek293, 24 h
Outline: (§7)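 HEK 293 cells seeded ~10^4 cells/well, treated with compounds for 24 h (16, 32 or 64 µg/mL); 0.1% Triton X positive, untreated negative control. Stained with calcein AM (2 µM) and PI (4.5 µM) 15 min at 37 °C, 5% CO2; imaged by fluorescence microscopy, 20X objective.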

[14] = test system: Escherichia coli; experiment: Induction of membrane permeabilization in Escherichia coli at 32 ug/ml after 0 to 20 mins by propidium iodide dye based assay; type: functional
Outline: (§8)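 Membrane permeabilization of S. aureus or E. coli followed as increase in propidium iodide fluorescence after adding compounds at 32 µg/mL.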

[15] = test system: Staphylococcus aureus; experiment: Induction of biofilm disruption in Staphylococcus aureus assessed as mature biofilm thickness at 32 ug/ml after 24 hrs by SYTO 9 dye based confocal laser-scanning microscopy (reference value: 14 to 18 um); type: functional; outline: as §5
[16] = Toxicity in HEK293 cells assessed as induction of cell death at 32 ug/ml incubated for 24 hrs by calcein AM and propidium iodide dye based fluorescence microscopy; conditions: human, hek293, 24 h; outline: as §7
[17] = test system: Staphylococcus aureus; experiment: Induction of biofilm disruption in Staphylococcus aureus assessed as reduction in log bacterial burden at 32 ug/ml after 24 hrs by confocal laser-scanning microscopy; type: functional; outline: as §1
[18] = Induction of membrane hydration changes in Laurdan dye containing DPPG:DPPE (88:12) liposomes assessed as reduction in general polarization at 25 to 100 ug/ml by luminescence spectrometry; type: physicochemical
Outline: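 Liposomes of 0.5 mM DPPG:DPPE (88:12) or 0.5 mM DPPC with Laurdan (lipid:dye 100:1), hydrated in PBS pH 7.4, 10 freeze–thaw cycles, sonicated 15 min at 70 °C. Compounds added in PBS (lipid:compound 7.4:1), tested at 25, 50, 100 µg/mL; emission at 440 and 490 nm (ex 350 nm), 37 °C. GP = (I440−I490)/(I440+I490).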

[19] = Induction of hemolysis in human RBC incubated for 1 hr; type: cell-based, Erythrocyte; conditions: red blood cells
Outline: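 Washed human RBCs from heparinized blood, 5 vol% in PBS, mixed 3:1 with serially diluted compounds; 1 h at 37 °C. Centrifuged; supernatant A540 read. Hemolysis % = (A−A0)/(Atotal−A0)×100, with water as 0% and 0.1 vol% Triton X-100 as full lysis.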

[20] = test system: Staphylococcus aureus; experiment: Antibacterial activity against Staphylococcus aureus incubated for 24 hrs; type: functional; outline: as §6
[21] = Toxicity in HEK293 cells assessed as cell density level at 16 ug/ml incubated for 24 hrs by calcein AM and propidium iodide dye based fluorescence microscopy; conditions: human, hek293, 24 h; outline: as §7
[22] = test system: Staphylococcus aureus; experiment: Induction of membrane permeabilization in Staphylococcus aureus at 32 ug/ml after 0 to 20 mins by propidium iodide dye based assay; type: functional; outline: as §8
[23] = test system: Escherichia coli; experiment: Induction of biofilm disruption in Escherichia coli assessed as mature biofilm thickness at 32 ug/ml after 24 hrs by SYTO 9 dye based confocal laser-scanning microscopy (reference value: 14 to 18 um); type: functional; outline: as §5
[24] = test system: Staphylococcus aureus; experiment: Antibacterial activity against methicillin-resistant Staphylococcus aureus incubated for 24 hrs; type: functional
Outline: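 MRSA (ATCC 33591) from a 6 h culture (~10^9 CFU/mL), diluted to ~10^5 CFU/mL in medium. Compounds in water, 2-fold serial dilutions, combined with the bacteria at 1:3 by volume and incubated 24 h at 37 °C. OD600 read. MIC is the lowest concentration whose OD matches the media-only control. Triplicate wells; experiments repeated at least twice.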

[25] = test system: Staphylococcus aureus; experiment: as §3, with “dose by FEI field emission scanning electron microscopy relative to un-treated control” for “dose”; type: functional, organism-based; outline: as §4

## CCCCCCNC(=O)C[N+](C)(C)CCCCCCCCCCCC[N+](C)(C)CC(=O)NCCCCCC.[Br-].[Br-]
[1]
  FC: 7.1
[2]
  Activity: Active
[3]
  Activity: 5.3 log10CFU/g
[4]
  Selectivity Index: 402
[5]
  MBEC: 31.2 to 62.5 µg/mL
[6]
  Selectivity Index: 805
[7]
  MIC: 2 µg/mL
[8]
  Activity: Non-Toxic
[9]
  Activity: Non-Toxic
[10]
  LD50: > 200 mg/kg
[11]
  Activity: Active
[12]
  Activity: >99.999%
[13]
  Activity: Non-Toxic
[14]
  Activity: Active
[15]
  Activity: 2 - 3 um
[16]
  Activity: Non-Toxic
[17]
  FC: 9.2
[18]
  Activity: Active
[19]
  HC50 at 1 h: 805 µg/mL
[20]
  MIC: 1 µg/mL
[21]
  Activity: Non-Toxic
[22]
  Activity: Active
[23]
  Activity: 2 - 3 um
[24]
  MIC: 2 µg/mL
[25]
  Activity: Active
